Shown are actives, neighbours in structure and some others; about 3.7% of the full set was active somewhere.
KCNQ1 inh – inhibitors of human KCNQ1 channel, primary screen, cell-based, thallium flux, high-throughput. Potassium voltage-gated channel subfamily KQT member 1 (Homo sapiens), P51787. CHO-K1 KCNQ1, FluxOR thallium flux fluorescence; active compounds read high. B-score at 10 µM. actives 1.3% (n = 310,000). AID 2642, 2010;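 active means compounds whose thallium flux B-score, printed positive for inhibition, exceeds three library SD while starting fluorescence stays within three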;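 further: channel opened by potassium depolarization with thallium stimulus after 20 min compound exposure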
KCNQ1 act – potentiators or activators of KCNQ1 channel, primary screen, cell-based, thallium flux, high-throughput. actives 0.35% (n = 310,000). B-score at 10 µM. Potassium voltage-gated channel subfamily KQT member 1 (Homo sapiens), P51787. CHO-K1 KCNQ1, thallium flux FluxOR fluorescence; active compounds read high;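 active means fluorescence ratio B-score, a plate-corrected score, at least three library SD, with initial intensity B-score within 5 SD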
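System: CHO-K1 cells stably expressing KCNQ1 / Medium: assay buffer for compound exposure, DMSO matched across wells / Reagent: thallium- and potassium-containing depolarizing buffer / Compound: one concentration, matched DMSO / Incubation: 20 min compound pretreatment at room temperature / Measured by: kinetic FluxOR fluorescence, 10 s baseline plus 110 s post-stimulus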
hERG protect – hERG rescue from dofetilide block, primary screen, cell-based, CHO-hERG, FluxOR thallium flux, dofetilide IC70; actives 0.51% (n = 310,000); AID 1511, 2009; activation (rescue from dofetilide block), less the hit threshold, % at 10 µM; dofetilide IC70 present;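 active means activation above the mean of controls blocked by dofetilide plus 5 SD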;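 further: thallium influx through hERG after potassium depolarization seen as dye fluorescence rise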
Kir21 block – inhibitors of mouse Kir2.1 inward-rectifier potassium channel; Inward rectifier potassium channel 2 (Mus musculus), P35561; HEK293-Kir2.1, FluxOR thallium flux fluorescence; active compounds read low; B-score at 10 µM; actives 0.85% (n = 310,000);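 active means fluorescence ratio B-score at or below minus 3 SD of library scores, with starting-brightness B-score within 2 SD, cut at about -4.2 in these data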;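 further: channel flux triggered by added potassium and thallium sulfate stimulus; B-score of peak minus minimum fluorescence over baseline after thallium stimulus; more negative B-score means stronger Kir2.1 block with less thallium influx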
Target sequence (P35561 whole entry, looked up): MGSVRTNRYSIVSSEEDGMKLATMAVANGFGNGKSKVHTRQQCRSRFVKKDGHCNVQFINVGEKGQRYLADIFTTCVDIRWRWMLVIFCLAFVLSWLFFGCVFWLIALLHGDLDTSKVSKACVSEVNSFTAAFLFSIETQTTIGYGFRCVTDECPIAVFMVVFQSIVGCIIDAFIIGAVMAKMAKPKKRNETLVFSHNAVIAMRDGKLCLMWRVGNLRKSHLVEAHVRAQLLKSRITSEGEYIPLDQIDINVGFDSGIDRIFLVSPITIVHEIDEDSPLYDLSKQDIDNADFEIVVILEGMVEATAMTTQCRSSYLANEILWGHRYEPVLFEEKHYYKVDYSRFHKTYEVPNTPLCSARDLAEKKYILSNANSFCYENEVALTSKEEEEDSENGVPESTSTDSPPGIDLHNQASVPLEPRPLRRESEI
KCNK9 block – KCNK9 potassium channel inhibitors, primary screen, HEK293 cells, thallium flux. actives 1.2% (n = 310,000). FluxOR thallium flux fluorescence; active compounds read low. AID 488922, 2010. B-score at 10 µM. Potassium channel subfamily K member 9 (Homo sapiens), Q9NPC2;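 active means ratio B-score over 3 SD below the library mean, with starting fluorescence within 5 SD of its mean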;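 further: negative B-score means less thallium flux so channel inhibition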
KCNK3 block – human KCNK3 channel inhibitors, primary screen, CHO cells, FluxOR thallium flux, B-score | actives 0.84% (n = 340,000) | FluxOR fluorescence; active compounds read low | AID 602410, 2012 | B-score at 10 µM;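 active means B-score under library mean minus 4 SD, starting fluorescence ratio at most library mean plus 5 SD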;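 further: more negative B-score means stronger inhibition of thallium flux through KCNK3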
KCNK9 block conf – KCNK9 potassium channel inhibitors, confirmation, HEK293 cells, thallium flux, duplicate. inhibition, % at 10 µM. shares compounds with KCNK9 block. actives 43% (n = 4,900). FluxOR thallium flux fluorescence;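 active means thallium signal inhibited by more than 5 SD of the compound-free buffer control wells, on both duplicate plates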
Kir2-1 spec – mouse Kir2.1 channel inhibition, confirmation, selectivity assay for KCNK9 modulator project, cell-based, HEK293, thallium flux; shares compounds with KCNK9 block; Kir2.1 cells, FluxOR thallium flux fluorescence; inhibition, % at 10 µM; actives 4% (n = 4,900);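 active means thallium signal drop more than 5 SD beyond the mean of the no-compound control wells, seen in both duplicate plates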;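 further: signal is fluorescence rise after thallium addition divided by baseline fluorescence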
KCNK9 uninduced – thallium flux in non-induced HEK293 cells, confirmation, counter-screen for KCNK9 inhibitor project, cell-based, second counter screen, non-induced KCNK9-HEK293; shares compounds with KCNK9 block; FluxOR thallium flux; inhibition, % at 10 µM; actives 40% (n = 4,900); AID 492997, 2010;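 active means thallium signal drop beyond 5 SD of the untreated control mean, on both duplicate plates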
Hits are given with their value.

`CC1(c2ccc3ccccc3c2)NC(=O)N(CC(=O)N2CCCC(C(F)(F)F)C2)C1=O` (stereo unspecified) gave KCNK3 block inactive.
Screening O=C(Nc1ccccc1Cl)C1CCCN(c2ncnc3c2nc2n3CCCCC2)C1 (stereo unspecified) returned KCNQ1 inh inactive, KCNQ1 act inactive, hERG protect inactive, Kir21 block inactive, KCNK9 block inactive and KCNK3 block inactive.
Screening O=C(CCC1CCCCC1)Nc1ccccc1C(=O)N1CCOCC1 returned KCNQ1 inh inactive, KCNQ1 act inactive, hERG protect inactive, Kir21 block inactive, KCNK9 block inactive and KCNK3 block inactive.
Screening CCC1=NN2C(=N)/C(=C/c3ccc(OS(=O)(=O)c4ccccc4)cc3)C(=O)N=C2S1 returned KCNQ1 inh inactive, KCNQ1 act inactive, hERG protect inactive, Kir21 block inactive, KCNK9 block inactive, KCNK3 block inactive, KCNK9 block conf inactive, Kir2-1 spec inactive and KCNK9 uninduced inactive.
`COc1ccc(CN2C(=O)C(Cc3ccccc3)Nc3ncnc(N4CCCCC4)c32)cc1` (stereo unspecified) gave KCNQ1 inh inactive, KCNQ1 act inactive, hERG protect inactive, Kir21 block inactive, KCNK9 block -13, KCNK3 block inactive, KCNK9 block conf 54.5%, Kir2-1 spec inactive and KCNK9 uninduced 27.0%.
`O=C(COC(=O)COc1ccccc1F)NC1CC1` gave KCNK3 block inactive.
COc1ccc(NC2CCCN(C(=O)CSc3ccccc3)C2)cc1 (stereo unspecified) was read as KCNQ1 inh inactive, KCNQ1 act inactive, hERG protect inactive, Kir21 block inactive, KCNK9 block inactive and KCNK3 block inactive.
`Cc1noc(C)c1S(=O)(=O)N(C)CC(=O)Nc1ccc(F)cc1` gave KCNQ1 inh inactive, KCNQ1 act inactive, hERG protect inactive, Kir21 block inactive, KCNK9 block -11, KCNK3 block inactive, KCNK9 block conf inactive, Kir2-1 spec inactive and KCNK9 uninduced inactive.
O=C(O)CCCC(=O)N1CC(=O)Nc2ccccc21 was read as KCNQ1 inh inactive, KCNQ1 act inactive, hERG protect inactive, Kir21 block inactive, KCNK9 block inactive and KCNK3 block inactive.
`CN(C(=O)COC(=O)c1ccccc1SCC(=O)N1CCCC1)C1CCS(=O)(=O)C1` (stereo unspecified) gave KCNQ1 inh inactive, KCNQ1 act inactive, hERG protect inactive, Kir21 block inactive, KCNK9 block inactive and KCNK3 block inactive.
For CCN(CC)S(=O)(=O)c1cc(OC)ccc1N=Nc1ccc(O)c2ncccc12 the results were KCNQ1 inh inactive, KCNQ1 act inactive, hERG protect 17.0, Kir21 block inactive, KCNK9 block inactive, KCNK3 block inactive, KCNK9 block conf inactive, Kir2-1 spec inactive and KCNK9 uninduced inactive.
For Cn1c(C(=O)N2CCC(C(N)=O)CC2)cc2cc(Cl)ccc21 the results were KCNQ1 inh inactive, KCNQ1 act inactive, hERG protect inactive, Kir21 block inactive, KCNK9 block inactive and KCNK3 block inactive.
`O=C(CN(CC1CCCO1)C(=O)CNS(=O)(=O)c1ccc(F)cc1)NCc1ccccc1` (stereo unspecified) gave KCNQ1 inh inactive, KCNQ1 act inactive, hERG protect inactive, Kir21 block inactive, KCNK9 block inactive and KCNK3 block inactive.
Screening COc1ccc(NC(=O)[C@@H]2CCCN2S(=O)(=O)c2ccccc2F)cc1S(=O)(=O)N1CCCCC1 returned KCNK3 block inactive.
Screening CC(CN(C)Cc1ccccc1)OC(=O)c1cccc(F)c1 (stereo unspecified) returned KCNQ1 inh inactive, KCNQ1 act inactive, hERG protect inactive, Kir21 block inactive, KCNK9 block inactive and KCNK3 block inactive.
For CCN1c2ccccc2-c2nc3ccccc3n2C1c1cccs1 (stereo unspecified) the results were KCNQ1 inh inactive, KCNQ1 act inactive, hERG protect inactive, Kir21 block inactive, KCNK9 block -9.3, KCNK3 block inactive, KCNK9 block conf 59%, Kir2-1 spec inactive and KCNK9 uninduced 62%.
Screening O=C(Nc1sc2c(c1C(=O)NCc1ccco1)CCCC2)c1ccc2c(c1)OCO2 returned KCNQ1 inh inactive, KCNQ1 act inactive, hERG protect inactive, Kir21 block inactive, KCNK9 block -10, KCNK3 block inactive, KCNK9 block conf 42%, Kir2-1 spec inactive and KCNK9 uninduced inactive.
CCCCOC(=O)c1ccc(N/C(=N\S(=O)(=O)c2ccccc2)c2ccccc2)cc1 was read as KCNQ1 inh inactive, KCNQ1 act inactive, hERG protect inactive, Kir21 block inactive, KCNK9 block -12, KCNK3 block inactive, KCNK9 block conf 51.5%, Kir2-1 spec inactive and KCNK9 uninduced 37.0%.
CCn1c(=O)n(CC)c2cc(N3CCCC3)c(NC(=O)c3ccccc3OC)cc21 was read as KCNQ1 inh inactive, KCNQ1 act inactive, hERG protect inactive, Kir21 block inactive, KCNK9 block -8.97, KCNK3 block inactive, KCNK9 block conf 42.0%, Kir2-1 spec inactive and KCNK9 uninduced inactive.
Screening O=C(CN(Cc1ccco1)C(=O)c1ccc(F)cc1)Nc1ccccc1Br returned KCNK3 block inactive.
Screening COc1ccc(C(C)(C)C)cc1NC(=O)CNc1cccc2ccccc12 returned KCNQ1 inh inactive, KCNQ1 act inactive, hERG protect inactive, Kir21 block inactive, KCNK9 block inactive, KCNK3 block inactive, KCNK9 block conf inactive, Kir2-1 spec inactive and KCNK9 uninduced inactive.

Source: PubChem BioAssay (Johns Hopkins Ion Channel Center)
